In ChEMBL document CHEMBL1121817, “Synthesis and pharmacological properties of 1,2,3,4,5,6-hexahydro-1,6-methano-2-benzazocines” (J Med Chem, 1981) one finds ED50 and LD50 data, which are given here for 19 compounds.

SMILES strings stand for the structures. Where “and” joins values, the source holds several entries; their conditions need not be identical. Equal values may be shown once. Calls of active or inactive are those of the source. The rule behind the calls is not given here.

The species named for series [1] is Mus musculus. Kind of series: Analgesic potency was determined by the Eddy hotplate method on mice expressed as effective dose; IA=Inactive. In kind it is functional, organism-based. In short, it runs like this:
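Mice, Eddy hot-plate analgesia. Test compounds given as aqueous solutions of their hydrochloride, hydrobromide or oxalate salts. ED50 reported in mg/kg and μmol/kg, some with a range in parentheses. Where full activity could not be reached without toxicity, an approximate value is cited. Lethality was scored as LD50 in mg/kg or as deaths per ten mice at 50 mg/kg.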

Series [2] is described as follows: Analgesic potency was determined by the Eddy hotplate method on mice expressed as lethal dose. The following applies: mouse, in vivo. The class given is ADME, organism-based. In short, it runs like this: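 Toxicity was tested in mice in the same series, using aqueous solutions of the hydrochloride, hydrobromide or oxalate salt, and LD50 is reported in mg/kg. When material was scarce, deaths out of ten mice given a single 50 mg/kg dose were recorded instead.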

Series [3] is filed under the species Mus musculus. Kind of series: Analgesic potency was determined by the Eddy hotplate method on mice. In kind it is functional.
The species named for series [4] is Mus musculus. Kind of series: Analgesic potency was determined by the Eddy hotplate method on mice expressed as effective dose. In kind it is functional. The gist of the method: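 Mouse Eddy hot-plate test. Compounds were given as aqueous solutions of the hydrochloride, hydrobromide or oxalate salt. ED50 is reported in mg/kg and μmol/kg, with a range in parentheses for some entries.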

As a reminder, the ED50 is the midpoint of the dose-response relation. With `COc1ccc2c(c1)C1CCCN(CCc3ccccc3)C2C1` (stereo unspecified), the ED50 entry in the series listed under Mus musculus [1] was “inactive”.

A word on the LD50: it is the dose at which mortality reaches 50%. In series [2], `O=C(O)C(=O)O.c1ccc(CCN2CCCC3CC2c2ccccc23)cc1` (stereo unspecified) registered a median lethal dose (LD50) of 225 mg/kg.

Turning to `CC(C)=CCN1CCCC2CC1c1ccccc12.O=C(O)C(=O)O` (stereo unspecified), the 50% lethal dose (LD50) in series [2] came to 130 mg/kg.

As for `CCCN1CCCC2CC1c1ccccc12.O=C(O)C(=O)O` (stereo unspecified), the median lethal dose (LD50) in series [2] worked out at 110 mg/kg.

For the compound `C=CCN1CCCC2CC1c1ccccc12.Cl` (stereo unspecified), in the series listed under Mus musculus [3], the median effective dose (ED50) was 28 mg/kg and 112 µmol/kg. The LD50 in series [2] came to 110 mg/kg.

`CN1CCCC2CC1c1ccc(O)cc12` (stereo unspecified): the ED50 result in the series filed under Mus musculus [1] was “inactive”.

For the compound `Br.CN1CCCC2CC1c1ccccc12` (stereo unspecified), in the series filed under Mus musculus [3], the 50% effective dose (ED50) is 45 mg/kg and 168 µmol/kg.

Consider `COc1ccc2c(c1)C1CCCNC2C1.O=C(O)C(=O)O` (stereo unspecified), for which the 50% effective dose (ED50) in the series listed under Mus musculus [4] was 64 mg/kg and 218 µmol/kg.

Turning to `COc1ccc2c(c1)C1CCCN(CC=C(C)C)C2C1.O=C(O)C(=O)O` (stereo unspecified), the ED50 entry in the series listed under Mus musculus [1] is “inactive”. In series [2], this compound showed an LD50 of 300 mg/kg.

As for `CC(C)=CCN1CCCC2CC1c1ccccc12.Cl` (stereo unspecified), the ED50 in the series filed under Mus musculus [3] was 48 mg/kg and 173 µmol/kg. Also, the LD50 in series [2] was 65 mg/kg.

Take `Br.CCCN1CCCC2CC1c1ccc(O)cc12` (stereo unspecified): the ED50 in the series listed under Mus musculus [4] is 32 mg/kg and 103 µmol/kg.

Turning to `CCCN1CCCC2CC1c1ccccc12.Cl` (stereo unspecified), the ED50 in the series filed under Mus musculus [3] was 28 mg/kg and 112 µmol/kg. This compound also returned an LD50 in series [2] of 75 mg/kg.

`COc1ccc2c(c1)C1CCCN(C)C2C1.O=C(O)C(=O)O` (stereo unspecified): the median effective dose (ED50) in the series listed under Mus musculus [4] is 16 mg/kg and 52 µmol/kg. Moreover, in series [2], the LD50 was found to be 157 mg/kg.

For the compound `Cl.c1ccc2c(c1)C1CCCNC2C1` (stereo unspecified), in the series listed under Mus musculus [3], the median effective dose (ED50) was 12 mg/kg and 57 µmol/kg. The same compound had an LD50 in series [2] of 225 mg/kg.

On to `O=C(O)C(=O)O.c1ccc2c(c1)C1CCCNC2C1` (stereo unspecified), for which, in series [2], the 50% lethal dose (LD50) came out at 225 mg/kg.

With `COc1ccc2c3c1O[C@H]1[C@@H](O)C=C[C@H]4[C@@H](C2)N(C)CC[C@@]341.COc1ccc2c3c1O[C@H]1[C@@H](O)C=C[C@H]4[C@@H](C2)N(C)CC[C@@]341.O.O=P(O)(O)O.O=P(O)(O)O` [CODEINE PHOSPHATE], the ED50 in the series listed under Mus musculus [3] is 6.8 mg/kg and 17 µmol/kg.

Regarding `C=CCN1CCCC2CC1c1ccccc12.O=C(O)C(=O)O` (stereo unspecified), in series [2], the median lethal dose (LD50) was 150 mg/kg.

Turning to `Br.Oc1ccc2c(c1)C1CCCN(CCc3ccccc3)C2C1` (stereo unspecified), the ED50 in the series filed under Mus musculus [4] was 14 mg/kg and 37 µmol/kg.

`Cl.c1ccc(CCN2CCCC3CC2c2ccccc23)cc1` (stereo unspecified): the ED50 in the series filed under Mus musculus [3] was 86 mg/kg and 246 µmol/kg. Further, the LD50 in series [2] came out at 225 mg/kg.
